KCNQ1 inh: inhibitors of human KCNQ1 channel, primary screen, cell-based, thallium flux, high-throughput; AID 2642, 2010; 310,000 tested, 1.3% active; Potassium voltage-gated channel subfamily KQT member 1 (Homo sapiens), P51787; B-score at 10 µM; CHO-K1 KCNQ1, FluxOR thallium flux fluorescence; active compounds read high;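 active = compounds whose thallium flux B-score, printed positive for inhibition, exceeds three library SD while starting fluorescence stays within three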;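 also: channel opened by potassium depolarization with thallium stimulus after 20 min compound exposure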
KCNK9 block: KCNK9 potassium channel inhibitors, primary screen, HEK293 cells, thallium flux | 310,000 tested, 1.2% active | AID 488922, 2010 | Potassium channel subfamily K member 9 (Homo sapiens), Q9NPC2 | B-score at 10 µM | FluxOR thallium flux fluorescence; active compounds read low;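 active = ratio B-score over 3 SD below the library mean, with starting fluorescence within 5 SD of its mean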;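 also: negative B-score means less thallium flux so channel inhibition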
hERG protect: hERG rescue from dofetilide block, primary screen, cell-based, CHO-hERG, FluxOR thallium flux, dofetilide IC70; Voltage-gated inwardly rectifying potassium channel KCNH2 (Homo sapiens), Q12809; dofetilide IC70 present; activation (rescue from dofetilide block), less the hit threshold, % at 10 µM; 310,000 tested, 0.51% active; AID 1511, 2009;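 active = activation above the mean of controls blocked by dofetilide plus 5 SD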;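 also: thallium influx through hERG after potassium depolarization seen as dye fluorescence rise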
KCNK3 block: human KCNK3 channel inhibitors, primary screen, CHO cells, FluxOR thallium flux, B-score | Potassium channel subfamily K member 3 (Homo sapiens), O14649 | FluxOR fluorescence; active compounds read low | B-score at 10 µM | 340,000 tested, 0.84% active;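 active = B-score under library mean minus 4 SD, starting fluorescence ratio at most library mean plus 5 SD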;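 also: more negative B-score means stronger inhibition of thallium flux through KCNK3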
Target sequence (O14649 whole entry, looked up): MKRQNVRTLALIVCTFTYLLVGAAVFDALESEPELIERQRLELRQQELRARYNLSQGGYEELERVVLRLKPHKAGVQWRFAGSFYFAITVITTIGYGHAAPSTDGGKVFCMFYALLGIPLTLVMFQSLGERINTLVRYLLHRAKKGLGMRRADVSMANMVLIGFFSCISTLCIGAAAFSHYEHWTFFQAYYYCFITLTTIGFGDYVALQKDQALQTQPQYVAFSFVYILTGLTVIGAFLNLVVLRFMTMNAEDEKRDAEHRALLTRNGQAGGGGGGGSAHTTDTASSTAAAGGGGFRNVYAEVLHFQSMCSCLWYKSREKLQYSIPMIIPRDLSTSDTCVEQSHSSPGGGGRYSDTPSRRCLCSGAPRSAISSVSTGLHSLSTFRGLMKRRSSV
KCNQ1 pot: potentiators or activators of KCNQ1 channel, primary screen, cell-based, thallium flux, high-throughput | AID 2648, 2010 | Potassium voltage-gated channel subfamily KQT member 1 (Homo sapiens), P51787 | 310,000 tested, 0.35% active | B-score at 10 µM | CHO-K1 KCNQ1, thallium flux FluxOR fluorescence; active compounds read high;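 active = fluorescence ratio B-score, a plate-corrected score, at least three library SD, with initial intensity B-score within 5 SD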
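Medium – assay buffer, equal DMSO in all wells · Material – CHO-K1 cell line with stable KCNQ1 potassium channel expression · Signal – kinetic FluxOR thallium fluorescence, 10-s 1-Hz baseline, 110-s post-stimulus read · Compound – single concentration per compound, DMSO matched to controls · Schedule – 37 °C overnight plating, 90-min dark dye load, 20-min compound pretreatment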
Starred values were filed as active, the others as inactive; i = inactive; x = not tested or not shown. Rows were chosen to be rich in hits. Some 3.1% of all compounds tested hit in one or more screens of this group.

SMILES	KCNQ1 inh	KCNK9 block	hERG protect	KCNK3 block	KCNQ1 pot
Cc1ccc(C(=O)N/N=C(/CC(=O)c2cccs2)C(F)(F)F)cc1	i	i	16.4*	i	13*
CCC(=O)NC(=S)NNC(=O)c1ccc(OC)cc1	i	-7.17*	-7.2	i	i
COc1ccc(NC(=O)c2cc(C)nn2-c2ccccc2)cc1	i	i	-3.4	i	i
Cc1ccc(C(=O)O)cc1NC(=O)CSc1nnc(-c2ccccc2F)n1C1CCCCC1	x	x	x	i	x
COc1ccc(OC)c(S(=O)(=O)Nc2ccc3c(c2)N(C(C)=O)CCC3)c1	i	i	-10.5	i	13*
Cc1ccccc1S(=O)(=O)NC(=NCc1ccc(F)cc1)c1ccccc1	x	x	x	-9.26*	x
CCc1nc2c(c(=O)[nH]1)C1(CCCC1)Cc1ccccc1-2	i	i	0.3	i	i
O=C(CCl)NC1CCCc2ccccc21 (configuration not stated)	i	i	0.4	i	i
CN(CC(=O)NCc1ccccc1)CC(=O)Nc1ccc(Cl)c(C(F)(F)F)c1	x	x	x	-9.36*	x
Cc1ccccc1-c1nnn(Cc2cccc(S(=O)(=O)N3CCOCC3)c2)n1	x	x	x	-9.03*	x
Cc1cc(C)c2c(=N)c3ccccc3n(CCCCCCCCn3c4ccccc4c(=N)c4c(C)cc(C)nc43)c2n1	x	x	x	-10.4*	x
COc1ccc(CN(C)C(=O)c2cc(-c3ccccc3)nc3ccc(C)cc23)c(OC)c1OC	6*	i	-34.0	i	i
O=C(NC(=S)N1CCCC(C(F)(F)F)C1)c1ccc(F)cc1 (configuration not stated)	i	i	11.4*	i	13*
COc1cc(/C=C2/C(=O)NN(c3ccccc3)C2=O)cc(Br)c1O	i	i	6.8*	i	i
O=C(CCCC(=O)Nc1cccc(Br)c1)N/N=C/c1cc([N+](=O)[O-])ccc1O	7*	i	-9.0	i	i
c1ccc(CN2CCC(Nc3nc(-c4ccccc4)nc4ccccc34)CC2)cc1	i	i	-18.7	i	i
CC(OC(=O)Cc1c[nH]c2ccccc12)C(=O)c1ccccc1 (configuration not stated)	x	x	x	i	x
CCN(C[C@H]1N[C@@](C)(C(=O)OC)[C@H]2C(=O)N(C)C(=O)[C@@H]12)S(=O)(=O)c1ccc(OC)cc1	x	x	x	i	x
COc1cc(C2c3cc4c(cc3C(OC3OC5COC(c6cccs6)OC5C(O)C3O)C3COC(=O)C23)OCO4)cc(OC)c1O (configuration not stated)	8*	i	-13.0	i	i
COc1ccc(C)cc1-n1c(=O)c2ccccc2c2ccccc2c1=O	i	-8.03*	-13.4	i	i
COc1ccc(C(=O)N/N=C/c2ccccc2OC(=O)c2ccccc2)cc1	i	-13.7*	-8.3	i	i
Cc1cn2c(nc1=O)OC1C(O)C(COC(=O)c3ccccc3)OC12 (configuration not stated)	i	i	5.0*	i	i
COc1ccc(/C(O)=C/c2nc3ccc(C(=O)NCCc4cccc(C)c4)cc3[nH]c2=O)cc1OC	i	-8.03*	-12.1	i	i
CCOc1ccc(C=NC23CN4CN(CN(C4)C2)C3)cc1	i	i	12.2*	i	i
Cc1cc(O)c(-c2cc(C(=O)Nc3ccc(S(=O)(=O)N4CCOCC4)cc3)[nH]n2)cc1C	i	i	-1.6	i	i
SMILES	KCNQ1 inh	KCNK9 block	hERG protect	KCNK3 block	KCNQ1 pot
CN(CC(=O)Nc1cccc(S(=O)(=O)N2CCCC2)c1)CC(=O)Nc1ccc(F)c(F)c1F	x	x	x	i	x
Cn1nnnc1SCC(=O)NCCc1ccc(Cl)cc1	i	i	-6.1	i	i
Cc1c(/C=N/NC(=O)c2cccs2)c2ccccc2n1Cc1ccccc1Cl	i	-7.7*	-7.8	-9.31*	i
Cn1c(-c2ccc3c(c2)OCO3)cc(=O)c2ccccc21	i	i	-6.5	i	i
COc1ccccc1-c1cc(C(F)(F)F)nc(NCc2ccco2)n1	i	-7.27*	-21.9	i	i
CC(=O)Oc1ccccc1C(=O)C=Cc1cccc([N+](=O)[O-])c1	x	x	x	i	x
Cc1ccc(S(=O)(=O)N(C)C)cc1NC(=S)NC(C)CCCC(C)C (configuration not stated)	i	i	6.6*	i	i
Cn1c(=O)c2c(ncn2CCC(=O)N/N=C/c2ccccc2)n(C)c1=O	i	i	-4.8	i	i
Cc1nnc(SCC(=O)Nc2ccc(S(=O)(=O)N3CCCC3)cc2)n1N	i	i	35.5*	i	i
Cc1c(-c2ccccc2)oc2c(C(=O)N3CCN(c4ccc([N+](=O)[O-])cc4)CC3)cccc2c1=O	i	-7.06*	-18.4	i	i
O=C(COC(=O)COc1ccccc1Cl)Nc1ccccc1OC(F)F	i	i	4.9*	i	i
CSc1ccc(/C=N/NC(=O)c2cccs2)cc1	i	i	24.6*	i	46*
COc1cccc(/C=N/n2c(SC)nnc2-c2ccccc2)c1O	i	i	1.5	i	15*
N#C/C(=C\c1ccccc1[N+](=O)[O-])C(=O)NCc1ccccc1	6*	i	-15.1	i	i
Nn1c(SCC(=O)Nc2ccc(F)cc2)nnc1C1CCCCC1	i	i	4.9*	i	i
Cn1cccc1C1Nc2ccccc2NC2=C1C(=O)CC(C)(C)C2 (configuration not stated)	i	i	-3.3	i	i
Cc1ccc(C(=O)Nc2nc(=O)n(C(=O)C3CC3)s2)cc1	i	i	5.0*	i	i
COc1cccc(NC(=O)NCC2CCN(Cc3ccc(F)cc3)CC2)c1	i	i	-5.8	i	8*
CN(Cc1ccccc1)C1CCN(Cc2ccccc2[N+](=O)[O-])CC1	i	i	9.8*	i	i
CCOC(=O)c1cnn(-c2nc(SC)nc3sc4c(c23)CCC4)c1N	i	-7.77*	-14.4	i	i
Cc1cccc(C)c1-n1nnnc1S(=O)(=O)Cc1ccccc1Cl	x	x	x	-8.73*	x
CNc1ncnc2sc(-c3ccccc3)cc12	i	i	-7.2	i	i
CCCCn1c(NC(=O)c2ccco2)c(S(=O)(=O)c2ccc(C)cc2)c2nc3ccccc3nc21	i	i	-5.7	i	i

High-throughput results from PubChem.
